# Measurements as given in ChEMBL document CHEMBL4400543, “Identification and Characterization of AES-135, a Hydroxamic Acid-Based HDAC Inhibitor That Prolongs Survival in an Orthotopic Mouse Model of Pancreatic Cancer” (J Med Chem, 2019).
# Active and inactive are the calls of the source.
# What was measured:
# [1] = Apparent permeability across basolateral to apical side in human Caco2 cells at 5 uM by LC-MS/MS analysis; assay type: ADME, cell-based; conditions: caco-2, 5 µM
# Procedure, shortened: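 Caco-2 monolayer permeability run in duplicate. Monolayer integrity checked by TEER and Lucifer Yellow fluorescence (ex 485/em 530 nm). Papp measured apical-to-basolateral and basolateral-to-apical by LC-ESI-MS/MS with internal standards. Digoxin, prazosin and propranolol as controls.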
# [2] = Cytotoxicity against human […] cells assessed as reduction in tumor spheroid area after 72 hrs by Alamar Blue assay; assay type: cell-based
# Procedure, shortened: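 3D spheroids of patient-derived PDAC cells (tomato red) alone or with CAF19 cells, plus CAF cultures. Imaging read-outs: area is the μ2 of objects above a tomato red intensity threshold; intensity is summed red or green pixel fluorescence after background removal. n = 3–5.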
# PC-3 = experiment: Cytotoxicity against human PC3 cells at 50 uM after 72 hrs by CellTiter-Blue assay; assay type: functional, cell-based
# [3] = biological target: Signal transducer and activator of transcription 3 (Homo sapiens) (UniProt P40763); experiment: Inhibition of STAT3 phosphorylation at Y705 residue in human BTSC 147EF cells at 2 uM after 3 to 24 hrs by Western blot method; assay type: cell-based
# Procedure, shortened: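 BTSCs dissociated to single cells and treated with drug or DMSO. Lysed in RIPA buffer with protease inhibitors. 20 μg lysate run on SDS-PAGE and transferred to nitrocellulose. Blocked in 5% milk, primary antibody overnight at 4 °C, then HRP secondary for 1 h.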
# [4] = biological target: Histone deacetylase 8 (Homo sapiens) (UniProt Q9BY41); experiment: Inhibition of recombinant human HDAC8 expressed in SF9 baculoviral system at 10 uM using FAM-labeled acetylated peptide as substrate by EMSA relative to control
# Procedure, shortened: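 Single-point screen at 10 μM compound, using full-length recombinant human enzyme expressed in Sf9 cells. Buffer was HEPES pH 7.5 with KCl, BSA and Triton X-100, and 1% DMSO. Final enzyme was 0.5 nM for HDAC3, 60 nM for HDAC6 and 5.0 nM for HDAC8, with 1 μM FAM-acetylated peptide. Percent inhibition was derived from the product sum ratio relative to DMSO-only (0%) and no-enzyme (100%) controls.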
# Histone deacetylase 11 = biological target: T1, Histone deacetylase 11 (Homo sapiens, UniProt Q96DB2); experiment: Inhibition of recombinant human HDAC11 expressed in SF9 baculoviral system using FAM-labeled acetylated peptide as substrate by EMSA
# T1 sequence (Q96DB2 whole entry): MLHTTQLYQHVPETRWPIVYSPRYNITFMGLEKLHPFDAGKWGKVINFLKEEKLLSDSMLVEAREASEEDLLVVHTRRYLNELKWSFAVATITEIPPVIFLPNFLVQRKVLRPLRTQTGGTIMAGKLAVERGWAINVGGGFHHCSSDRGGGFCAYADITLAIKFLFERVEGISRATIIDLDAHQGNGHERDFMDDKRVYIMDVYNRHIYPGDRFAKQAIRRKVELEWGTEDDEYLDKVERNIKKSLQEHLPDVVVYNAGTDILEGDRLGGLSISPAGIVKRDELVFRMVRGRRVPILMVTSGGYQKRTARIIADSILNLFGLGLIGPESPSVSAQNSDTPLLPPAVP
# Procedure, shortened: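 Full-length human HDAC11 (Sf9-expressed), 10 nM final, in 100 mM HEPES pH 7.5, 25 mM KCl, 0.1% BSA, 0.01% Triton X-100, 1% DMSO. FAM-acetylated peptide substrate at 100 μM, mobility-shift read-out. Product/(substrate + product) converted to % inhibition. IC50 from a four-parameter fit; dose-response spans 12 threefold dilutions from 30.0 μM.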
# [5] = biological target: Signal transducer and activator of transcription 3 (Homo sapiens) (UniProt P40763); experiment: Inhibition of STAT3 phosphorylation at Y705 residue in human MDA-MB-231 cells up to 30 uM after 5 hrs by Western blot method; assay type: cell-based
# Procedure, shortened: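 Run on 4–15% SDS-PAGE and transferred to PVDF. Primary antibodies 1:1000 overnight at 4 °C, HRP or fluorescent secondary 1:5000, ECL detection, β-actin loading control.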
# [6] = Lipophilicity, log D of the compound at pH 7.4 by LC-ESI MS analysis; assay type: physicochemical; conditions: buffer
# Procedure, shortened: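 Partitioning measured in a 1-octanol/phosphate-buffered saline system at pH 7.4.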
# [7] = Stability of the compound in DMSO at 10 mM after 16 hrs in presence of 100 fold excess reduced L-glutathione by 19F NMR analysis; assay type: physicochemical; conditions: 10000 µM
# Homo sapiens = organism: Homo sapiens; experiment: Cytotoxicity against human D425 cells at 39 nM after 72 hrs by Presto Blue assay; assay type: functional, cell-based
# Procedure, shortened: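 D425 and D458 medulloblastoma cells in DMEM high glucose with 20% FBS, seeded at 1000 cells/well in medium with 1% FBS. Twofold dilutions from 20 μM down to 39 nM. Exposed 3 days at 37 °C. Presto Blue added about 4 h before fluorescence read (540–570 nm). IC50 from % viability versus log concentration.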
# [8] = Cytotoxicity against human MRC9 cells at 50 uM after 72 hrs by CellTiter-Blue assay; assay type: cell-based
# Procedure, shortened: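 Cells in 10% FBS medium, 10 000 cells/well, treated 24 h after plating. Twofold dilution series from a 50.0 μM top dose to 0.097656 μM, in triplicate, 0.5% DMSO vehicle. 72 h at 37 °C, 5% CO2. CellTiter-Blue for 1–4 h, fluorescence 560/590 nm. IC50 by nonlinear regression.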
# Chain of Signal transducer and activator of transcription 3 (Homo sapiens) (P40763 whole entry): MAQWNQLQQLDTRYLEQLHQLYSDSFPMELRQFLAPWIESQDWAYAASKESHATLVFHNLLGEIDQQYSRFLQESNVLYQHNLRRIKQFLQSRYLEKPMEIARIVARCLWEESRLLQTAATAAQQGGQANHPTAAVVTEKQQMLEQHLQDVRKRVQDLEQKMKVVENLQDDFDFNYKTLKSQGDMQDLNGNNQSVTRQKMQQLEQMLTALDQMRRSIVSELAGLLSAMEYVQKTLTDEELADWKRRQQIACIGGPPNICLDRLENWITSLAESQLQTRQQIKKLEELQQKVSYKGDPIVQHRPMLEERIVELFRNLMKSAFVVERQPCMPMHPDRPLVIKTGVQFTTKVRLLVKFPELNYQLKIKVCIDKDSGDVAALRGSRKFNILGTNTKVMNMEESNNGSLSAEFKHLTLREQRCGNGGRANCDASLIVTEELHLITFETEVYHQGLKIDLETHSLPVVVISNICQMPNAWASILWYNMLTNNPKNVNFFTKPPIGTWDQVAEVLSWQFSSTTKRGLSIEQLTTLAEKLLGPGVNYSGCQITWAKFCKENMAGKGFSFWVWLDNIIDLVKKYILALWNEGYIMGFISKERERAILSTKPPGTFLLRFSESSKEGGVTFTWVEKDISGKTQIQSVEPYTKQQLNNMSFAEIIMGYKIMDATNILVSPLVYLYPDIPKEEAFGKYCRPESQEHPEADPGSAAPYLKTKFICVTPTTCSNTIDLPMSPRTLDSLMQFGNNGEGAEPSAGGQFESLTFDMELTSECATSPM
# Chain of Histone deacetylase 8 (Homo sapiens) (Q9BY41 whole entry): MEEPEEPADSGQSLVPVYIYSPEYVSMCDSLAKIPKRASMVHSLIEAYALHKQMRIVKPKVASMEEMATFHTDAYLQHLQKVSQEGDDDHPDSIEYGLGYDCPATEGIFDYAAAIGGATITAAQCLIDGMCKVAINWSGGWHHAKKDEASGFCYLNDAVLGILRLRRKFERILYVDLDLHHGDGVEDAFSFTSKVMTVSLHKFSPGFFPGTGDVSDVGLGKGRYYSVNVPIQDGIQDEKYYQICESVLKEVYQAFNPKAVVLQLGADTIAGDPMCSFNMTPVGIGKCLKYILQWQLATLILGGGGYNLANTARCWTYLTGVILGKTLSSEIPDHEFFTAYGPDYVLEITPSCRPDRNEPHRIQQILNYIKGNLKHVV
smiles,measurement,setting,value
CC(C)(C)c1ccc(CN(C(=O)CN(Cc2c(F)c(F)c(F)c(F)c2F)S(=O)(=O)c2ccc(F)cc2)c2ccc(C(=O)NO)cc2)cc1,Papp,[1],1.02 ×10⁻⁶ cm/s
same,IC50,[2],4700 to 7800 nM
same,Activity,PC-3,Active
same,inhibition,[3],inactive
same,inhibition,[4],94%
same,IC50,Histone deacetylase 11,636 nM
same,inhibition,[5],inactive
same,logD,[6],4.15
same,Stability,[7],Stable
same,Activity,Homo sapiens,Active
same,Activity,[8],Non-Toxic
